Assay results as given in ChEMBL document CHEMBL2163303, “The development of first Staphylococcus aureus SplB protease inhibitors: phosphonic analogues of glutamine” (Bioorg Med Chem Lett, 2012).
Calls of active or inactive are those of the source. No cut-off for these calls is given here.

What was measured:
[1] = Ratio of rate of irreversible step k2 to Ki for subtilisin using fluorogenic Suc-Ala-Ala-Pro-Phe-AMC as substrate by spectrofluorometry
How it was run: (§1)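 Run in 0.1 M HEPES, 0.5 M NaCl, 0.03% Triton X-100, pH 7.5, 37 °C, with chymotrypsin at 3 nM or subtilisin at 5 nM. Enzyme added to Suc-Ala-Ala-Pro-Phe-AMC plus excess inhibitor, read at Ex 350/Em 460 nm. k_obs taken from progress curves; k2/Ki derived via a Km-corrected irreversible-inhibition model.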

[2] = Ratio of rate of irreversible step k2 to Ki for chymotrypsin using fluorogenic Suc-Ala-Ala-Pro-Phe-AMC as substrate by spectrofluorometry; how it was run: as §1
[3] = target: T1, Serine protease SplB (Staphylococcus aureus) (UniProt Q53781); experiment: Ratio of rate of irreversible step k2 to Ki for Staphylococcus aureus SplB using fluorogenic […] as substrate up to 200 uM by spectrofluorometry
T1 sequence (whole entry): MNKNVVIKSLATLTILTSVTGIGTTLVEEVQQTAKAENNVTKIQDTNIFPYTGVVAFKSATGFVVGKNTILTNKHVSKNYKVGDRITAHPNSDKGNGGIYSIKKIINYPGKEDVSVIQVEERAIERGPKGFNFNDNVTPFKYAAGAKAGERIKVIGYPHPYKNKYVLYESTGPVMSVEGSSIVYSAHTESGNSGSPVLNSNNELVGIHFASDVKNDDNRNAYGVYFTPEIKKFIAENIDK
How it was run: (§2)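 Enzyme added to substrate plus excess inhibitor in 0.1 M Tris-HCl, 0.01% Triton X-100, pH 7.6, 37 °C; SplB at 100 nM. Ac-Trp-Glu-Leu-Gln-ACC read at Ex 355/Em 460 nm. Pseudo-first-order k_obs taken from progress curves; k2/Ki fitted using substrate Km.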

Serine protease SplB = target: T2, Serine protease SplB (Staphylococcus aureus, UniProt Q53781); experiment: Inhibition of Staphylococcus aureus SplB using fluorogenic […] as substrate by spectrofluorometry; how it was run: as §2
T2 sequence (Q53781 whole entry): T1 sequence (whole entry)

[4] = Inhibition of subtilisin using fluorogenic Suc-Ala-Ala-Pro-Phe-AMC as substrate by spectrofluorometry; how it was run: as §1
[5] = Inhibition of chymotrypsin using fluorogenic Suc-Ala-Ala-Pro-Phe-AMC as substrate by spectrofluorometry; how it was run: as §1
[6] = target: T1, Serine protease SplB (Staphylococcus aureus); experiment: Inhibition of Staphylococcus aureus SplB using fluorogenic […] as substrate up to 200 uM by spectrofluorometry; how it was run: as §2

CC(C)CC(NC(=O)OCc1ccccc1)C(=O)NC(CCC(N)=O)P(=O)(Oc1ccccc1)Oc1ccccc1 (mixture of isomers)
Ratio [1]: < 10 M⁻¹ s⁻¹
Ratio [2]: < 10 M⁻¹ s⁻¹
Ratio [3]: < 10 M⁻¹ s⁻¹
Ki (Serine protease SplB): > 200 µM
Ki [4]: > 200 µM
Ki [5]: > 200 µM
inhibition [6]: inactive

COc1ccc(OP(=O)(Oc2ccc(OC)cc2)C(CCC(N)=O)NC(=O)C(CC(C)C)NC(=O)OCc2ccccc2)cc1 (mixture of isomers)
Ratio [1]: 57 M⁻¹ s⁻¹
Ratio [2]: < 10 M⁻¹ s⁻¹
Ratio [3]: < 10 M⁻¹ s⁻¹
Ki (Serine protease SplB): > 200 µM
Ki [4]: 35 µM
Ki [5]: > 200 µM
inhibition [6]: inactive

CCc1ccc(OP(=O)(Oc2ccc(CC)cc2)C(CCC(N)=O)NC(=O)C(CC(C)C)NC(=O)OCc2ccccc2)cc1 (mixture of isomers)
Ratio [1]: < 10 M⁻¹ s⁻¹
Ratio [2]: < 10 M⁻¹ s⁻¹
Ratio [3]: < 10 M⁻¹ s⁻¹
Ki (Serine protease SplB): > 200 µM
Ki [4]: > 200 µM
Ki [5]: > 200 µM
inhibition [6]: inactive

NC(=O)CCC(NC(=O)OCc1ccccc1)P(=O)(Oc1ccccc1)Oc1ccccc1 (racemic)
Ratio [1]: < 10 M⁻¹ s⁻¹
Ratio [2]: < 10 M⁻¹ s⁻¹
Ratio [3]: < 10 M⁻¹ s⁻¹
Ki (Serine protease SplB): > 200 µM
Ki [4]: > 200 µM
Ki [5]: > 200 µM
inhibition [6]: inactive

COc1ccc(OP(=O)(Oc2ccc(OC)cc2)C(CCC(N)=O)NC(=O)OCc2ccccc2)cc1 (racemic)
Ratio [1]: 33 M⁻¹ s⁻¹
Ratio [2]: < 10 M⁻¹ s⁻¹
Ratio [3]: < 10 M⁻¹ s⁻¹
Ki (Serine protease SplB): > 200 µM
Ki [4]: 111 µM
Ki [5]: > 200 µM
inhibition [6]: inactive

CC(C)(C)c1ccc(OP(=O)(Oc2ccc(C(C)(C)C)cc2)C(CCC(N)=O)NC(=O)OCc2ccccc2)cc1 (racemic)
Ratio [1]: < 10 M⁻¹ s⁻¹
Ratio [2]: < 10 M⁻¹ s⁻¹
Ratio [3]: < 10 M⁻¹ s⁻¹
Ki (Serine protease SplB): > 200 µM
Ki [4]: > 200 µM
Ki [5]: > 200 µM
inhibition [6]: inactive

CCc1ccc(OP(=O)(Oc2ccc(CC)cc2)C(CCC(N)=O)NC(=O)OCc2ccccc2)cc1 (racemic)
Ratio [1]: < 10 M⁻¹ s⁻¹
Ratio [2]: < 10 M⁻¹ s⁻¹
Ratio [3]: < 10 M⁻¹ s⁻¹
Ki (Serine protease SplB): > 200 µM
Ki [4]: > 200 µM
Ki [5]: > 200 µM
inhibition [6]: inactive

CC(C)CC(NC(=O)OCc1ccccc1)C(=O)NC(CCC(N)=O)P(=O)(Oc1ccc(C(C)(C)C)cc1)Oc1ccc(C(C)(C)C)cc1 (racemic)
Ratio [1]: < 10 M⁻¹ s⁻¹
Ratio [2]: < 10 M⁻¹ s⁻¹
Ratio [3]: < 10 M⁻¹ s⁻¹
Ki (Serine protease SplB): > 200 µM
Ki [4]: > 200 µM
Ki [5]: > 200 µM
inhibition [6]: inactive
